Assay outcomes (PubChem)
Runt-CBFb FRET = inhibitors of RUNX1 Runt–CBFb binding, primary screen, biochemical, FRET, Cerulean-Runt, Venus-CBFb, uHTS. Runt-related transcription factor 1 (Homo sapiens) + Core-binding factor subunit beta …. Cerulean-Runt/Venus-CBFb FRET ratio 530/480, 1 h. inhibition, % at 20 µM. hit rate 0.46% among 220,000;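 active means inhibition over about 50% at 20 µM in the single-dose screen, limit read from the data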
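Schedule: protein complex preformed 1 h, compound exposure 1 h, room temperature, dark; test system: Cerulean-labeled Runt domain protein; amount: 100 nM per protein; buffer or medium: Tris 50 mM pH 7.5, KCl, K2SO4, 0.01% BSA; read-out: loss of energy transfer signal; detection: FRET fluorescence; controls: 5 µM unlabeled CBFb as full-inhibition high control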
RanGTP-Imp inh = inhibitors of RanGTP-importin-beta interaction, primary screen, biochemical, FRET, CFP-Ran, YFP-importin-beta, homogeneous; cell-free CFP-Ran/YFP-importin-beta FRET ratio; inhibition, % (concentration not given with the values); hit rate 1.1% among 300,000;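 active means more than half of the replicate wells show a fall in the fluorescence ratio signal beyond about 16%, limit read from the data, passing the limit was not always enough; inconclusive means exactly half of the replicate wells pass the set limit; inactive means fewer than half of replicates pass the limit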
Runt-SMMHC FRET = inhibitors of RUNX1 Runt–CBFb-SMMHC binding, primary screen, biochemical, FRET, Cerulean-Runt, Venus-CBFb-SMMHC, uHTS | Runt-related transcription factor 1 (Homo sapiens) + Core-binding factor subunit beta … | AID 1434, 2008 | inhibition, % at 20 µM | hit rate 0.74% among 220,000 | Cerulean-Runt/Venus-CBFb-SMMHC FRET ratio 530/480, 1 h;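 active means mean inhibition across duplicate retests at 20 µM reaching about 50%, limit read from the data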;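 further: inhibitors lower the FRET ratio by blocking Runt binding to CBFb-SMMHC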
TbHK1 inh = Trypanosoma brucei hexokinase 1 inhibitors, primary screen, biochemical, G6PDH-coupled NADH absorbance, MLSCN library | AID 1430, 2008 | hexokinase 1 [Trypanosoma brucei] | inhibition, % at 10 µM | recombinant TbHK1, G6PDH-coupled NADH A340 | hit rate 0.11% among 220,000;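 active means inhibition of 50% or more in the single-dose primary screen; inactive means inhibition below 50%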
p97 inhibitor = inhibitors of human p97 ATPase, primary screen, biochemical; hit rate 0.42% among 220,000; recombinant p97 ATPase, Kinase-Glo ATP luminescence, 3 h; Transitional endoplasmic reticulum ATPase (Homo sapiens), P55072; AID 1481, 2009; inhibition, % at 8 µM; in the data active means inhibition above about 15%
Target sequence (P55072 whole entry, looked up): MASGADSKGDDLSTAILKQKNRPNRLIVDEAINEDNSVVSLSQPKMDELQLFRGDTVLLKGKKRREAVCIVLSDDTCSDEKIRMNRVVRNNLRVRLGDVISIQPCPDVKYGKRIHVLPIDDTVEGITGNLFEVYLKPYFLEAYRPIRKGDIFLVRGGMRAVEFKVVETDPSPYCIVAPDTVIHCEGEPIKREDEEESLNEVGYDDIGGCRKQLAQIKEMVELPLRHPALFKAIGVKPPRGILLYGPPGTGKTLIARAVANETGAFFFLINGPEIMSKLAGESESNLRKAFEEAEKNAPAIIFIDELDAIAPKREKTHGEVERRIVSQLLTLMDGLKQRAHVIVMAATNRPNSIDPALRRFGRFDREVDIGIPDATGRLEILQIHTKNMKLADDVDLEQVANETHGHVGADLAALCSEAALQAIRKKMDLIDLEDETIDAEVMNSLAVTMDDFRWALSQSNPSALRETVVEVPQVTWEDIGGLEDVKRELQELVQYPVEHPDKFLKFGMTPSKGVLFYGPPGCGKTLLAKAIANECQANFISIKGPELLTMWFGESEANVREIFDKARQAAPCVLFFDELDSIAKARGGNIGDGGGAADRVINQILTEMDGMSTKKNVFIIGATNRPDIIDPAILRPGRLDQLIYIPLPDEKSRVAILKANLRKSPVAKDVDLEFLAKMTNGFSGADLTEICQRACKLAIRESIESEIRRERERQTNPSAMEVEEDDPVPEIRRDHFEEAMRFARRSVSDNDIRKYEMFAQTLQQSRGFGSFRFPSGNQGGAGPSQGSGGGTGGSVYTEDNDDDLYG
Hck-Nef inh = inhibitors of Nef-activated human Hck kinase, primary screen, biochemical, Z-Lyte FRET, 384-well, Hck-YEEI | hit rate 0.68% among 220,000 | inhibition, % at 20 µM | Tyrosine-protein kinase HCK (Homo sapiens), P08631 | Recombinant Hck-YEEI plus Nef, Z-Lyte FRET kinase assay;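 active means Hck-Nef kinase inhibition above about 50%, limit read from the data; inactive means inhibition below that limit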
Runt-CBFb TRFRET = inhibitors of RUNX1 Runt–CBFb binding, biochemical, TR-FRET; TR-FRET RUNX1 Runt domain-CBFb binding; hit rate 20% among 480; shares compounds with Runt-CBFb FRET; inhibition, % at 20 µM; in the data active means inhibition above about 40%
Of the large screens only hits and unclear results are named; the others gave an inactive call (follow-up assays come after a bar, where shown). Compounds with a hit are over-represented: about 2.1% of the library has one in this group of screens.

CC(=O)Nc1ccc(/C=N/NC(=O)c2cc(-c3ccco3)nc3ccccc23)cc1	none
CN=C(NC(=O)Nc1c(C)cccc1C)NC(=O)Nc1c(C)cccc1C	none
COc1ccc(C2c3ccc(O)cc3Oc3ncn4nc(-c5ccccn5)nc4c32)cc1OC (configuration not stated)	none
COc1ccccc1N1CCN(Cc2ccsc2)CC1	Runt-CBFb FRET 54.0 | Runt-CBFb TRFRET inactive
CC(c1ccccc1C(O)c1ccccc1)N(C)C (configuration not stated)	Runt-CBFb FRET 56.9 | Runt-CBFb TRFRET inactive
O=Cc1ccc(O)cc1O	none (no result: Runt-CBFb FRET, Runt-SMMHC FRET, TbHK1 inh, p97 inhibitor, Hck-Nef inh)
CC(C)OCCCn1c(=N)c(C(N)=S)cc2c(=O)n3ccccc3nc21	Runt-CBFb FRET 65.3, Runt-SMMHC FRET 65.3 | Runt-CBFb TRFRET inactive
COCC1CCCCN1Cc1cn[nH]c1-c1ccc(OC)cc1OC (configuration not stated)	none
O=C(CC1Sc2ccccc2NC1=O)OCc1cc(=O)oc2cc(O)ccc12 (configuration not stated)	Runt-CBFb FRET 62.0, RanGTP-Imp inh inconclusive (no result: Runt-SMMHC FRET) | Runt-CBFb TRFRET 48.9
O=c1[nH]c2ccc(S(=O)(=O)N3CCCCC3)cc2o1	none
O=C(Nc1cccc(Cl)c1)c1ccc2c(c1)SC1=NS(=O)(=O)CCN12	none (no result: RanGTP-Imp inh)
CCOC(=O)c1cnc(-n2nc(C)cc2C)nc1Nc1ccc2c(c1)OCO2	Runt-CBFb FRET 72.8 (no result: RanGTP-Imp inh, TbHK1 inh, p97 inhibitor, Hck-Nef inh) | Runt-CBFb TRFRET inactive
O=C1C2C3C=CC(CO)(O3)C2C(=O)N1c1ccccc1-c1ccccc1 (configuration not stated)	Runt-CBFb FRET 61.4, Runt-SMMHC FRET 67.8 (no result: RanGTP-Imp inh) | Runt-CBFb TRFRET 70.5
COc1ccc(C(CCN2CCN(c3ccccc3)CC2)c2c(OC)cc(OC)c3c(-c4ccccc4)cc(=O)oc23)cc1 (configuration not stated)	Runt-CBFb FRET 55.2 (no result: p97 inhibitor) | Runt-CBFb TRFRET inactive
N#C/C(=C\c1c(N2CCCCCC2)nc2ccccn2c1=O)C(=O)NCc1ccco1	Runt-CBFb FRET 75.4 | Runt-CBFb TRFRET inactive
CN1c2ccsc2C(O)=C(C(=S)Nc2ccc(F)c(Cl)c2)S1(=O)=O	Runt-CBFb FRET 85.2, RanGTP-Imp inh 124.0 (no result: Runt-SMMHC FRET) | Runt-CBFb TRFRET inactive
CCOC(=O)c1ccc(N2C(=O)c3n[nH]c(-c4ccco4)c3C2c2ccc([N+](=O)[O-])cc2)cc1 (configuration not stated)	Runt-CBFb FRET 68.0 | Runt-CBFb TRFRET inactive
Oc1ccc(/C=N/N=C(c2ccccc2)c2ccccc2)c(O)c1O	Runt-CBFb FRET 56.7 (no result: RanGTP-Imp inh) | Runt-CBFb TRFRET 62.8
CCCn1ncc(CN2CCC(N3CCC(C(=O)N4CCOCC4)CC3)CC2)c1C	none
Cc1c(Cc2ccccc2)sc(/N=C/c2c(O)ccc3ccccc23)c1C(N)=O	Runt-CBFb FRET 104.8, RanGTP-Imp inh 119.9, Runt-SMMHC FRET 63.1 | Runt-CBFb TRFRET inactive
CC(C)Cc1csc(NC(=O)c2ccccc2Cl)c1C(=O)O	Runt-CBFb FRET 105.1 | Runt-CBFb TRFRET inactive
Cc1c(Cc2ccccc2)sc(/N=C/c2ccc3ccccc3c2)c1C(N)=O	none (no result: RanGTP-Imp inh)
CSCCC(NC(=O)COc1ccccc1)C(=O)NCc1cccs1 (configuration not stated)	none (no result: Runt-CBFb FRET, Runt-SMMHC FRET, TbHK1 inh, p97 inhibitor, Hck-Nef inh)
N#C/C(=C\c1ccco1)C(=O)Nc1cccc2ncccc12	Runt-CBFb FRET 61.0 | Runt-CBFb TRFRET inactive
CC(=O)c1ccc(OC(=O)CCc2nc3ccccc3s2)cc1	Runt-CBFb FRET 58.7 | Runt-CBFb TRFRET 41.8
O=CN/C=C/c1cc(O)ccc1O	Runt-CBFb FRET 64.6, Runt-SMMHC FRET 58.7 (no result: RanGTP-Imp inh) | Runt-CBFb TRFRET inactive
COc1ccc(-n2ncc3c(N4CCN(Cc5ccccc5)CC4)ncnc32)cc1	none
COc1ccc(C2c3ccc(O)cc3Oc3ncn4nc(-c5ccccn5)nc4c32)cc1 (configuration not stated)	Runt-CBFb FRET 52.8, RanGTP-Imp inh inconclusive (no result: Runt-SMMHC FRET) | Runt-CBFb TRFRET inactive
COc1ccc2nc(NC(=O)c3sc4nc(C)cc(C)c4c3N)sc2c1	Runt-CBFb FRET 64.8 | Runt-CBFb TRFRET inactive
Cc1nc2ccccc2c(=O)n1/N=C/c1ccc([N+](=O)[O-])o1	Runt-CBFb FRET 56.9 | Runt-CBFb TRFRET inactive
O=C(Nc1ccccc1)C1C(c2ccccc2)C1(Cl)Cl (configuration not stated)	none (no result: Runt-CBFb FRET, Runt-SMMHC FRET, TbHK1 inh, p97 inhibitor, Hck-Nef inh)
CSCC[C@H](NC(=O)N1CCn2c1nc1ccccc12)C(=O)NCc1ccco1	none (no result: Runt-CBFb FRET, Runt-SMMHC FRET, TbHK1 inh, p97 inhibitor, Hck-Nef inh)
COC(=O)c1cc(NC(=O)Cn2c(=O)oc3ccccc32)cc(C(=O)OC)c1	none (no result: Runt-CBFb FRET, Runt-SMMHC FRET, TbHK1 inh, p97 inhibitor, Hck-Nef inh)
CCOCCCn1c(=N)c(C(=O)NCc2ccc3c(c2)OCO3)cc2c(=O)n3ccccc3nc21	Runt-CBFb FRET 51.4, RanGTP-Imp inh 28.8, Runt-SMMHC FRET 125.3 | Runt-CBFb TRFRET inactive
CC(C)N1CCc2c(sc(N)c2C#N)C1	Runt-CBFb FRET 59.0, RanGTP-Imp inh 68.5, Runt-SMMHC FRET 141.6 (no result: TbHK1 inh, p97 inhibitor, Hck-Nef inh) | Runt-CBFb TRFRET inactive
CCOc1ccc(N2C(=O)S/C(=C\c3ccc(O)c(OC)c3)C2=O)cc1	none
Cc1ccccc1C(=O)N(C)c1ccccc1C(=O)NCc1ccccc1	none (no result: Runt-CBFb FRET, Runt-SMMHC FRET, TbHK1 inh, p97 inhibitor, Hck-Nef inh)
COc1cccc2cc(C(=O)N3CCN(C45CC6CC(CC(C6)C4)C5)CC3)c(=O)oc12	Runt-CBFb FRET 59.7, RanGTP-Imp inh 53.3 | Runt-CBFb TRFRET inactive
C[C@@H](C(=O)N[C@@H](Cc1c[nH]c2ccccc12)C(=O)O)n1nnc2ccccc2c1=O	none
CCn1c(C)c(C(C)=O)c(N2CCN(c3ccccn3)CC2)nc1=S	Runt-CBFb FRET 51.8, RanGTP-Imp inh 45.3, Runt-SMMHC FRET 99.9 | Runt-CBFb TRFRET inactive
O=S(=O)(Nc1ccc(Cl)cn1)c1ccc2c(c1)OCCO2	none (no result: Runt-CBFb FRET, Runt-SMMHC FRET, TbHK1 inh, p97 inhibitor, Hck-Nef inh)
Clc1cccc(Nc2c3c(nc4ncnn24)CCC3)c1	Runt-CBFb FRET 54.5 | Runt-CBFb TRFRET inactive
C=CC1=C2C=C(C3CC3)N(CCCN(CC)CC)C=C2C(=O)C(C)(OC(=O)c2ccco2)C1=O (configuration not stated)	none (no result: Runt-CBFb FRET, Runt-SMMHC FRET, TbHK1 inh, p97 inhibitor, Hck-Nef inh)
CC1Cc2cc(S(=O)(=O)N3CCN(c4ccccc4F)CC3)ccc2N1C(=O)C1CC1 (configuration not stated)	none (no result: Runt-CBFb FRET, Runt-SMMHC FRET, TbHK1 inh, p97 inhibitor, Hck-Nef inh)
O=C(CSc1ncnc2ccccc12)c1ccco1	Runt-CBFb FRET 59.0, RanGTP-Imp inh inconclusive, Runt-SMMHC FRET 115.8 | Runt-CBFb TRFRET 41.9
